Source: paper PMC3828798 (Journal of the American Heart Association: Cardiovascular …, 2013)

Biological target: Recombinant angiotensin converting enzyme 2 (rACE2) (Homo sapiens, UniProt Q9BYF1)
Test: ACE2 proteolysis assay of pyr‐1‐apelin‐13 and APLN analogues
Format: in vitro ADME
Conditions: rACE2 in Tris buffer pH 8.0; HPLC coupled with MALDI‐TOF; Figures S8 and S9
Outline: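 Quenched with 100 mmol/L EDTA pH 7.0. C18 reverse-phase HPLC, 10–45% acetonitrile/0.1% TFA, detection at 220 nm. Hydrolysis taken from substrate and product peak areas; masses confirmed by MALDI-TOF.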

Recombinant angiotensin converting enzyme 2 (rACE2), sequence (Q9BYF1 18-805): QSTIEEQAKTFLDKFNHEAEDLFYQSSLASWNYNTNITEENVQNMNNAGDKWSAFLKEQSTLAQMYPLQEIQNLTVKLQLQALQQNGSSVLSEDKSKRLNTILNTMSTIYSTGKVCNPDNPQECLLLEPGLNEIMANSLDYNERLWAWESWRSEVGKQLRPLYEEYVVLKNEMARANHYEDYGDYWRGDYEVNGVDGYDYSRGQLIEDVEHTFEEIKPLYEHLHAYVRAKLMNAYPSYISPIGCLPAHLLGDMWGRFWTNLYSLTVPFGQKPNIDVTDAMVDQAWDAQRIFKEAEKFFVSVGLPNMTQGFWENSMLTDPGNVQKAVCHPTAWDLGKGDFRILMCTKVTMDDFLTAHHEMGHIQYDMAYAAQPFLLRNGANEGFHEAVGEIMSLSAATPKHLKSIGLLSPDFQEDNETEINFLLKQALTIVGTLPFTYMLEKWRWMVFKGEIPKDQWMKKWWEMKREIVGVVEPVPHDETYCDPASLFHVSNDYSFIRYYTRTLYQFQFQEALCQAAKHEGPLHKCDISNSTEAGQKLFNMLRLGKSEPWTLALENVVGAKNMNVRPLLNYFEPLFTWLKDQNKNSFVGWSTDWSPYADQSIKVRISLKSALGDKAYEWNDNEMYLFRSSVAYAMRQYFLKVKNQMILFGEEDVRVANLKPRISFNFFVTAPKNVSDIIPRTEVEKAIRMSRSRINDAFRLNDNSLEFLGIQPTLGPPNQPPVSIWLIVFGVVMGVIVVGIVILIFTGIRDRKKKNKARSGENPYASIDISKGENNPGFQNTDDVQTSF

Substance: pyr‐1‐apelin‐13 (QRPRLSHKGPMPF; Apelin-13 N-terminal pyroglutamate; UniProt Q9ULZ1 65-77, looked up, fragment)
- susceptibility to ACE2‐mediated proteolysis (result in words): efficient ACE2‐mediated cleavage
